In brackets after ≈: the same amount, converted by molar mass.
Tests used:
Candida parapsilosis = experiment: Antifungal activity against Candida parapsilosis ATCC 22019 at 35 degC after 48 hrs by broth microdilution test; assay type: functional; conditions: Lodderomyces parapsilosis, ATCC 22019, 48 h; for MFC: read-out: MFC; for MIC: read-out: MIC
How it was run: (§1)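 Broth microdilution per NCCLS M27-A2. Stocks in 100% DMSO, diluted in RPMI 1640 with 0.165 M MOPS at pH 7.0; final range 0.25–128 µg/mL. Inoculum 1000–5000 cells/mL from SDA subcultures. […] C. parapsilosis ATCC22019 served as QC strain.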

Candida albicans [1] = experiment: Antifungal activity against Candida albicans ATCC 10261 at 35 degC after 48 hrs by broth microdilution test; assay type: functional; conditions: Candida albicans, ATCC 10261, 48 h; for MIC: read-out: MIC; for MIC50: read-out: MIC50; for MIC90: read-out: MIC90; how it was run: as §1
Candida albicans [2] = experiment: Antifungal activity against Candida albicans ATCC 10261 at 35 degC after 48 to 96 hrs by broth microdilution test; assay type: functional; conditions: for MFC: Candida albicans, ATCC 10261, read-out: MFC
How it was run: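 Minimal fungicidal concentration for Candida. […] MFC is the lowest concentration allowing fewer than two colonies (99% killing).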

[3] = Cytotoxicity against human U937 cells assessed as reduction of cell viability after 24 hrs by MTT assay; assay type: cell-based, U-937
How it was run: (§2)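 U937 and K562 cells, from ATCC, plated at 5 × 10^4/mL in phenol-red-free RPMI-1640 with 20% FBS and penicillin/streptomycin. Compounds added 2 h later at 25–100 µg/mL, then 24 h at 37 °C. MTT at 1 mg/mL for 3 h, formazan dissolved in isopropanol with 0.1 N HCl, absorbance read at 570 nm. CC50 is the concentration reducing viability by 50% versus the drug-free control.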

[4] = Cytotoxicity against human K562 cells after assessed as reduction of cell viability 24 hrs by MTT assay; assay type: cell-based; how it was run: as §2
[5] = Therapeutic index, ratio of CC50 for human U937 cells to MIC90 for Candida albicans ATCC 10261; assay type: cell-based, U-937
How it was run: (§3)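 Therapeutic index calculated as CC50 in the given cell line divided by MIC90.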

[6] = Therapeutic index, ratio of CC50 for human K562 cells to MIC90 for Candida albicans ATCC 10261; assay type: cell-based; how it was run: as §3
Candida albicans [7] = experiment: Antifungal activity against fluconazole-resistant Candida albicans isolated from oropharyngeal or vaginal disease patient after 48 hrs by broth microdilution test; assay type: functional
Candida albicans [8] = experiment: Antifungal activity against fluconazole-sensitive Candida albicans Fe40 at 35 degC after 48 hrs by broth microdilution test; assay type: functional; how it was run: as §1
Arthrodermataceae [9] = experiment: Antifungal activity against dermatophytes at 28 degC after 7 days by broth microdilution test; assay type: functional; conditions: 168 h
How it was run: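 Ten clinical isolates (two M. canis, five M. gypseum, three T. mentagrophytes) tested by NCCLS M38-A broth microdilution in MOPS-buffered RPMI 1640, pH 7.0, over 0.25–128 µg/mL. Conidial/hyphal suspension from PDA slants (28 °C, 7 days) adjusted to 65–70% transmittance at OD530, then diluted 1:50.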

Arthrodermataceae [10] = experiment: Antifungal activity against dermatophytes at 28 degC after 5 days by broth microdilution test; conditions: for MFC: Arthrodermataceae
Arthrodermataceae [11] = experiment: Antifungal activity against dermatophytes at 28 degC after 48 to 96 hrs by broth microdilution test

## Clc1ccc(COC(Cn2ccnc2)c2ccc(Cl)cc2Cl)c(Cl)c1 (stereo not given) [MICONAZOLE]
Candida parapsilosis
  MFC: 0.5 µg/mL (≈ 1.2 µM)
  MIC: 1 µg/mL (≈ 2.4 µM)
Candida albicans [1]
  MIC: 3.25 µg/mL (≈ 7.81 µM)
  MIC50: 4 µg/mL (≈ 9.61 µM)
  MIC90: 4 µg/mL (≈ 9.61 µM)
Candida albicans [2]
  MFC50: 8 µg/mL (≈ 19.2 µM)
  MFC90: 16 µg/mL (≈ 38.4 µM)
  MFC: 12.2 µg/mL (≈ 29.3 µM)
[3]
  CC50 at 24 h: 120 µM
[4]
  CC50 at 24 h: 80 µM
[5]
  selectivity ratio: 30
[6]
  selectivity ratio: 20
Candida albicans [7]
  MIC: 3 µg/mL (≈ 7.21 µM)
Candida albicans [8]
  MIC: 4 µg/mL (≈ 9.61 µM)
Arthrodermataceae [9]
  MIC: 0.9 µg/mL (≈ 2.16 µM)
  MIC50: 1 µg/mL (≈ 2.4 µM)
  MIC90: 1 µg/mL (≈ 2.4 µM)
Arthrodermataceae [10]
  MFC90: 4 µg/mL (≈ 9.61 µM)
  MFC: 3 µg/mL (≈ 7.21 µM)
Arthrodermataceae [11]
  MFC50: 2 µg/mL (≈ 4.81 µM)

## Cc1ccc(C(CCn2ccnc2)Oc2ccc(Cl)cc2)cc1 (stereo not given)
Candida parapsilosis
  MFC: 8 µg/mL (≈ 24.5 µM)
  MIC: 4 µg/mL (≈ 12.2 µM)
Candida albicans [1]
  MIC: 2.4 µg/mL (≈ 7.34 µM)
  MIC50: 2 µg/mL (≈ 6.12 µM)
  MIC90: 4 µg/mL (≈ 12.2 µM)
Candida albicans [2]
  MFC50: 8 µg/mL (≈ 24.5 µM)
  MFC90: 16 µg/mL (≈ 49 µM)
  MFC: 12 µg/mL (≈ 36.7 µM)
[3]
  CC50 at 24 h: 168 µM
[4]
  CC50 at 24 h: 171 µM
[5]
  selectivity ratio: 42
[6]
  selectivity ratio: 42.8
Candida albicans [7]
  MIC: 3.6 µg/mL (≈ 11 µM)
Candida albicans [8]
  MIC: 2 µg/mL (≈ 6.12 µM)
Arthrodermataceae [9]
  MIC: 3.8 µg/mL (≈ 11.6 µM)
  MIC50: 4 µg/mL (≈ 12.2 µM)
  MIC90: 4 µg/mL (≈ 12.2 µM)
Arthrodermataceae [10]
  MFC90: 32 µg/mL (≈ 97.9 µM)
  MFC: 25.6 µg/mL (≈ 78.3 µM)
Arthrodermataceae [11]
  MFC50: 32 µg/mL (≈ 97.9 µM)

From ChEMBL document CHEMBL1157464, “1-[(3-Aryloxy-3-aryl)propyl]-1H-imidazoles, new imidazoles with potent activity against Candida albicans and dermatophytes. Synthesis, structure-activity relationship, and molecular modeling studies” (J Med Chem, 2008)
